In ChEMBL document CHEMBL4334429, “Rational design of novel amphipathic antimicrobial peptides focused on the distribution of cationic amino acid residues” (Medchemcomm, 2019):
Active and inactive are the calls of the source. The rule behind the calls is not given here.

Experiments:
Erythrocyte = assay: Hemolytic activity in human RBC after 3 hrs; assay type: ADME, cell-based
Procedure, shortened: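 Human red blood cells from Japanese Red Cross volunteers, washed three times and resuspended in PBS. Mixed 1:1 with diluted peptide and incubated 3 h at 37 °C. After centrifugation, supernatant absorbance read at 535 nm. Triton X-100 and M-lycotoxin served as positive controls.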

[1] = tested on: Staphylococcus epidermidis; assay: Antibacterial activity against Staphylococcus epidermidis after 18 hrs by broth microdilution method; assay type: functional
Procedure, shortened: (§1)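 Bacteria grown to mid-log phase in LB medium at 37 °C. Peptides 2-fold serially diluted from 200 μM to 1.56 μM and mixed 1:1 with inoculum of 10^6 CFU per mL. Incubation 18 h at 35 °C. MIC is the lowest concentration giving complete growth inhibition by visual inspection […].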

Pseudomonas aeruginosa = assay: Antibacterial activity against Pseudomonas aeruginosa NBRC 13725 after 18 hrs by broth microdilution method; assay type: functional; details: NBRC 13275, 18 h, in the assay text read “NBRC 13275” for “NBRC 13725”; procedure, shortened: as §1
TIG-3 [2] = assay: Cytotoxicity against human TIG3 at 1 to 100 uM after 72 hrs by WST-8 assay; assay type: cell-based; details: tig-3, 72 h
Procedure, shortened: (§2)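 Human normal fibroblast TIG-3 cells kept in DMEM with 10% FBS and 100 μg ml–1 kanamycin. Seeded at 5 × 10^3 cells per well, treated 24 h later for 72 h. WST-8 reagent then added for 0.5 h at 37 °C, 5% CO2, and absorbance read at 450 nm. Means ± SD, n = 4.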

Escherichia coli [3] = assay: Antibacterial activity against Escherichia coli DH5[alpha] after 18 hrs by broth microdilution method; assay type: functional; procedure, shortened: as §1
Lipid bilayer = assay: Induction of membrane disruption in PG/CL/PE unilamellar vesicles assessed as increase in carboxyfluorescein leakage at 6.25 uM by fluorescence assay
Procedure, shortened: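 E. coli-mimic liposomes of PG/CL/PE (2 : 1 : 7, w/w) loaded with 50 mM carboxyfluorescein in 20 mM Tris-HCl, pH 7.4; free dye removed by Sephadex G-50 gel filtration. Peptide added at 6.25 μM and leakage read by fluorescence. Release (%) = (Fobs−F0)/(F100−F0) × 100, with 100% set by Triton X-100.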

Staphylococcus aureus = assay: Antibacterial activity against Staphylococcus aureus after 18 hrs by broth microdilution method; assay type: functional; procedure, shortened: as §1
Proteus vulgaris = assay: Antibacterial activity against Proteus vulgaris NBRC 3045 after 18 hrs by broth microdilution method; assay type: functional; details: NBRC 3045, 18 h; procedure, shortened: as §1
Escherichia coli [4] = assay: Antibacterial activity against Escherichia coli NBRC 3972 after 18 hrs by broth microdilution method; assay type: functional; details: NBRC 3972, 18 h; procedure, shortened: as §1
TIG-3 [5] = assay: Cytotoxicity against human TIG3 at 100 uM after 72 hrs by WST-8 assay; assay type: cell-based; details: tig-3, 72 h; procedure, shortened: as §2

MIC [1] [µM] | MIC (Pseudomonas aeruginosa) [µM] | MIC (Escherichia coli [3]) [µM] | Activity (Lipid bilayer) | MIC (Staphylococcus aureus) [µM] | MIC (Proteus vulgaris) [µM] | MIC (Escherichia coli [4]) [µM] | Substance | IC50 (Erythrocyte) [µM] | Activity (TIG-3 [2]) | Activity (TIG-3 [5])
1.56 | 1.56 | 3.12 | Active | 12.5 | > 100 | 3.12 | H-KLLKKAGKLLKKAGKLLKKAG-NH2 | > 100 | Non-Toxic | 
6.25 | 6.25 | 12.5 | Active | 12.5 | > 100 | 6.25 | H-KKKKKKKKKGGGLLALLALLA-NH2 | 25 |  | Toxic
25 | 12.5 | 3.12 |  | 100 | > 100 | 3.12 | H-GIGKFLHSAKKFGKAFVGEIMNS-NH2 | > 100 |  | 
 |  |  |  |  |  |  | H-IWLTALKFLGKHAAKHLAKQQLSKL-NH2 | 0.78 |  | 
6.25 | 3.12 | 25 | Active | 100 | > 100 | 12.5 | H-KKKLAKLKLGAKLKLKGKLGA-NH2 | 100 | Non-Toxic | 
